Measured values reported in ChEMBL document CHEMBL1123359, “3,4-Dihydro-2-phenyl-2H-pyrano[2,3-b]pyridines with potent antirhinovirus activity” (1986).
Activity calls are given as the source filed them. The rule behind the calls is not given here.

Legend:
Human rhinovirus 1A = test: Concentration required to reduce Rhino virus type 1A induced plaque formation in HeLa cell culture to 50% of control; format: functional; conditions: read-out: ID50 (the source's name)
Outline: (§1)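 HeLa monolayers were grown at 36 °C in Eagle's MEM with Earle's salts, 1% antibiotic and 7-10% heat-inactivated fetal calf serum, with serum cut to 1-2% for maintenance. Plaque reduction cultures were incubated 48-72 h at 33 °C. RV-1A was propagated in HeLa; RV-9 was ATCC VR489.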

Human rhinovirus sp. [1] = test: Concentration required to reduce Rhino virus type 9 induced plaque formation in HeLa cell culture to 50% of control; format: functional; conditions: read-out: ID50 (the source's name); outline: as §1
Human rhinovirus sp. [2] = test: Concentration required to reduce Rhino virus type 64 induced plaque formation in HeLa cell culture to 50% of control; format: functional; conditions: read-out: ID50 (the source's name); outline: as §1
HeLa [3] = test: Concentration required to reduce Rhino virus type 9 induced plaque formation in HeLa cell culture to 50% of control; The highest concentration tested failed to provide 50% protection.; format: functional; conditions: Homo sapiens, read-out: ID50 (the source's name)
Outline: as §1, with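 “VR489. Plaque counts as % of compound-free control were plotted against log concentration, and the 50% point was found by linear regression.” for “VR489.”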

HeLa [4] = test: Lowest concentration at which the effect on HeLa cell colony formation became apparent.; format: functional, Homo sapiens
Outline: (§2)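 The assay scored effects of compound on the growth and morphology of HeLa cell colonies. HeLa stocks were kept in Eagle's MEM with Earle's salts, 1% antibiotic and 7-10% heat-inactivated fetal calf serum at 36 °C. The value is the lowest concentration at which a colony effect became apparent.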

[5] = Activity against polio type 2; No activity; format: functional
[6] = Activity against mengovirus.; No activity; format: functional
HeLa [7] = test: The cell growth inhibition ( CGI) concentration denotes the lowest concentration at which the effect on HeLa cell colony formation became apparent.; format: functional, Homo sapiens; outline: as §2
HeLa [8] = test: Concentration required to reduce Rhino virus type 1A induced plaque formation in HeLa cell culture to 50% of control; The highest concentration tested failed to provide 50% protection.; format: functional; conditions: Homo sapiens, read-out: ID50 (the source's name)
Outline: as §1, with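 “VR489. Plaque counts as % of compound-free control were plotted against log concentration, and the 50% point was found by linear regression.” for “VR489.”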

HeLa [9] = test: Concentration required to reduce Rhino virus type 64 induced plaque formation in HeLa cell culture to 50% of control; The highest concentration tested failed to provide 50% protection.; format: functional; conditions: Homo sapiens, read-out: ID50 (the source's name)

Row | Structure (SMILES) | IC50 (Human rhinovirus 1A) | IC50 (Human rhinovirus sp. [1]) | IC50 (Human rhinovirus sp. [2]) | also measured
1 | CC1(c2ccc(Cl)c(Cl)c2)CCc2cc(Cl)cnc2O1 (stereo unspecified) | 1090 nM | 580 nM | 400 nM | –
2 | Clc1ccc(C2=CCc3cc(Br)cnc3O2)cc1Cl | – | 590 nM | 12900 nM | IC50 (HeLa [3]): > 14000 nM
3 | Clc1ccc(C2CCc3cc(Br)cnc3O2)cc1Cl (stereo unspecified) | 30 nM | 220 nM | 60 nM | CGI (HeLa [4]): 28 µM; Activity [5]: inactive; Activity [6]: inactive
4 | Cc1ccc(C2CCc3cc(Br)cnc3O2)cc1 (stereo unspecified) | 70 nM | 390 nM | 230 nM | –
5 | Clc1ccc(C2C=Cc3cc(Cl)cnc3O2)cc1 (stereo unspecified) | 180 nM | 2300 nM | 470 nM | CGI (HeLa [7]): 9 µM
6 | Clc1ccc(C2CCc3cccnc3O2)cc1Cl (stereo unspecified) | 70 nM | 2180 nM | 640 nM | –
7 | Clc1ccc(C2CCc3cc(Br)cnc3O2)cc1 (stereo unspecified) | 30 nM | 30 nM | 30 nM | –
8 | Clc1ccc(C2C=Cc3cc(Br)cnc3O2)cc1Cl (stereo unspecified) | 530 nM | 110 nM | 60 nM | CGI (HeLa [7]): 14 µM
9 | CCCCSc1cnc2c(c1)CCC(c1ccc(Cl)c(Cl)c1)O2 (stereo unspecified) | 2830 nM | 6300 nM | 1390 nM | –
10 | CS(=O)(=O)c1cnc2c(c1)CCC(c1ccc(Cl)c(Cl)c1)O2 (stereo unspecified) | 470 nM | 140 nM | 10 nM | CGI (HeLa [4]): 56 µM
11 | Brc1cnc2c(c1)CCC(c1ccccc1)O2 (stereo unspecified) | 410 nM | 4760 nM | 3550 nM | –
12 | CS(=O)(=O)c1cnc2c(c1)CCC(c1ccccc1)O2 (stereo unspecified) | – | – | – | IC50 (HeLa [8]): > 17000 nM
13 | C[S+]([O-])c1cnc2c(c1)CCC(c1ccc(Cl)c(Cl)c1)O2 (stereo unspecified) | 260 nM | 30 nM | 9 nM | –
14 | Clc1ccc(C2CCc3cc(Cl)cnc3O2)cc1 (stereo unspecified) | 700 nM | 640 nM | 110 nM | CGI (HeLa [4]): 35 µM
15 | CSc1cnc2c(c1)CCC(c1ccc(Cl)c(Cl)c1)O2 (stereo unspecified) | 120 nM | 150 nM | 30 nM | CGI (HeLa [7]): 15 µM
16 | Brc1cnc2c(c1)C=CC(c1ccccc1)O2 (stereo unspecified) | 1490 nM | – | – | IC50 (HeLa [9]): > 3470 nM; IC50 (HeLa [3]): > 3470 nM
17 | Clc1cnc2c(c1)CCC(c1ccc(Cl)c(Cl)c1)O2 (stereo unspecified) | 60 nM | 290 nM | 30 nM | CGI (HeLa [4]): 16 µM
18 | CS(=O)(=O)c1cnc2c(c1)CCC(c1ccc(Cl)cc1)O2 (stereo unspecified) | 1420 nM | 1420 nM | 250 nM | –
